Test results from ChEMBL document CHEMBL1147111, “In vitro and in vivo activities of synthetic trioxolanes against major human schistosome species” (Antimicrob Agents Chemother, 2007).
The source made the active and inactive calls. The rule behind the calls is not given here.

Legend:
[1] = test system: Schistosoma mansoni; assay: Antischistosomal activity against Schistosoma mansoni assessed as worm death at 20 ug/ml after 24 hrs; type: functional, organism-based
Procedure, shortened: (§1)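 Adult S. mansoni (Liberian strain, 49-day-old) were held two males and two females per well, in duplicate, in Hanks' balanced salt solution with 20% calf serum, 300 IU/ml penicillin and 300 μg/ml streptomycin. Drug was given at 20 μg/ml final from a 1 mg/ml stock in 60% DMSO; solvent control was 1.2% DMSO. Incubation was at 37°C in 5% CO2. Worms were scored under a dissecting microscope at 24, 48 and 72 h for death, motor activity and tegument.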

[2] = test system: Schistosoma mansoni; assay: Antischistosomal activity against Schistosoma mansoni assessed as worm death at 20 ug/ml after 48 hrs; type: functional, organism-based; procedure, shortened: as §1
[3] = test system: Schistosoma mansoni; assay: Antischistosomal activity against Schistosoma mansoni assessed as worm death at 20 ug/ml after 72 hrs; type: functional, organism-based; procedure, shortened: as §1
[4] = test system: Schistosoma mansoni; assay: Reduction of motor activity of Schistosoma mansoni at 20 ug/ml after 24 hrs; type: functional, organism-based; procedure, shortened: as §1
[5] = test system: Schistosoma mansoni; assay: Reduction of motor activity of Schistosoma mansoni at 20 ug/ml after 48 hrs; type: functional, organism-based; procedure, shortened: as §1
[6] = test system: Schistosoma mansoni; assay: Reduction of motor activity of Schistosoma mansoni at 20 ug/ml after 72 hrs; type: functional, organism-based; procedure, shortened: as §1
[7] = test system: Schistosoma mansoni; assay: Tegumental alteration in Schistosoma mansoni at 20 ug/ml after 24 hrs; type: functional, organism-based; procedure, shortened: as §1
[8] = test system: Schistosoma mansoni; assay: Tegumental alteration in Schistosoma mansoni at 20 ug/ml after 48 hrs; type: functional, organism-based; procedure, shortened: as §1
[9] = test system: Schistosoma mansoni; assay: Tegumental alteration in Schistosoma mansoni at 20 ug/ml after 72 hrs; type: functional, organism-based; procedure, shortened: as §1
[10] = test system: Schistosoma mansoni; assay: Antischistosomal activity against NMRI mouse juvenile Schistosoma mansoni infection model assessed as reduction of total worm burden at 200 mg/kg, po after 28 days; type: functional; set-up: scale not given: the % may be the effect or the level left
Procedure, shortened: (§2)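 Juvenile-infection model: mice carrying Liberian-strain S. mansoni got one oral dose at day 21 postinfection, as a suspension in 7% Tween 80/3% ethanol. There were 3–5 per group, plus untreated controls. Necropsy by exsanguination followed 28 days after treatment. Liver and mesenteric-vein worms were collected, sexed and counted. Total and female burden reductions were calculated versus controls, with Kruskal-Wallis testing.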

[11] = test system: Schistosoma mansoni; assay: Antischistosomal activity against NMRI mouse juvenile Schistosoma mansoni infection model assessed as reduction of female worm burden at 200 mg/kg, po after 28 days; type: functional; set-up: scale not given: the % may be the effect or the level left; procedure, shortened: as §2
[12] = test system: Schistosoma mansoni; assay: Antischistosomal activity against NMRI mouse adult Schistosoma mansoni infection model assessed as reduction of total worm burden at 400 mg/kg, po after 28 days; type: functional; set-up: scale not given: the % may be the effect or the level left
Procedure, shortened: (§3)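 Mice with a Liberian-strain S. mansoni infection were dosed at 49 days postinfection with a single oral dose of compound suspended in 7% Tween 80/3% ethanol. Groups held 3–5 animals, with untreated controls. At 28 days posttreatment, animals were killed by bleeding. Worms in liver and mesenteric veins were removed, sexed and counted. Reductions were calculated against controls and tested by Kruskal-Wallis.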

[13] = test system: Schistosoma mansoni; assay: Antischistosomal activity against NMRI mouse adult Schistosoma mansoni infection model assessed as reduction of female worm burden at 400 mg/kg, po after 28 days; type: functional; set-up: scale not given: the % may be the effect or the level left; procedure, shortened: as §3
[14] = test system: Schistosoma mansoni; assay: Antischistosomal activity against Syrian golden hamster juvenile Schistosoma mansoni infection model assessed as reduction of total worm burden at 50 mg/kg, po after 28 days; type: functional; set-up: scale not given: the % may be the effect or the level left
Procedure, shortened: (§4)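 Hamsters infected with Liberian-strain S. mansoni were treated once orally at 21 days (juvenile lines) or 49 days (adult lines) postinfection. Doses were 50, 100 or 200 mg/kg, in 7% Tween 80/3% ethanol suspension. Groups had 3–4 animals, with untreated controls. After 28 days, animals were bled out. Worms from liver and mesenteric veins were sexed and counted, and cures and burden reductions versus controls were recorded (Kruskal-Wallis).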

[15] = test system: Schistosoma mansoni; assay: Antischistosomal activity against Syrian golden hamster juvenile Schistosoma mansoni infection model assessed as reduction of female worm burden at 50 mg/kg, po after 28 days; type: functional; set-up: scale not given: the % may be the effect or the level left; procedure, shortened: as §4
[16] = test system: Schistosoma mansoni; assay: Antischistosomal activity against Syrian golden hamster juvenile Schistosoma mansoni infection model assessed as reduction of total worm burden at 100 mg/kg, po after 28 days; type: functional; set-up: scale not given: the % may be the effect or the level left; procedure, shortened: as §4
[17] = test system: Schistosoma mansoni; assay: Antischistosomal activity against Syrian golden hamster juvenile Schistosoma mansoni infection model assessed as reduction of female worm burden at 100 mg/kg, po after 28 days; type: functional; set-up: scale not given: the % may be the effect or the level left; procedure, shortened: as §4
[18] = test system: Schistosoma mansoni; assay: Antischistosomal activity against Syrian golden hamster juvenile Schistosoma mansoni infection model assessed as reduction of total worm burden at 200 mg/kg, po after 28 days; type: functional; set-up: scale not given: the % may be the effect or the level left; procedure, shortened: as §4
[19] = test system: Schistosoma mansoni; assay: Antischistosomal activity against Syrian golden hamster juvenile Schistosoma mansoni infection model assessed as reduction of female worm burden at 200 mg/kg, po after 28 days; type: functional; set-up: scale not given: the % may be the effect or the level left; procedure, shortened: as §4
[20] = test system: Schistosoma mansoni; assay: Antischistosomal activity against Syrian golden hamster adult Schistosoma mansoni infection model assessed as reduction of total worm burden at 50 mg/kg, po after 28 days; type: functional; set-up: scale not given: the % may be the effect or the level left; procedure, shortened: as §4
[21] = test system: Schistosoma mansoni; assay: Antischistosomal activity against Syrian golden hamster adult Schistosoma mansoni infection model assessed as reduction of female worm burden at 50 mg/kg, po after 28 days; type: functional; set-up: scale not given: the % may be the effect or the level left; procedure, shortened: as §4
[22] = test system: Schistosoma mansoni; assay: Antischistosomal activity against Syrian golden hamster adult Schistosoma mansoni infection model assessed as reduction of total worm burden at 100 mg/kg, po after 28 days; type: functional; set-up: scale not given: the % may be the effect or the level left; procedure, shortened: as §4
[23] = test system: Schistosoma mansoni; assay: Antischistosomal activity against Syrian golden hamster adult Schistosoma mansoni infection model assessed as reduction of female worm burden at 100 mg/kg, po after 28 days; type: functional; set-up: scale not given: the % may be the effect or the level left; procedure, shortened: as §4
[24] = test system: Schistosoma mansoni; assay: Antischistosomal activity against Syrian golden hamster adult Schistosoma mansoni infection model assessed as reduction of total worm burden at 200 mg/kg, po after 28 days; type: functional; set-up: scale not given: the % may be the effect or the level left; procedure, shortened: as §4
[25] = test system: Schistosoma mansoni; assay: Antischistosomal activity against Syrian golden hamster adult Schistosoma mansoni infection model assessed as reduction of female worm burden at 200 mg/kg, po after 28 days; type: functional; set-up: scale not given: the % may be the effect or the level left; procedure, shortened: as §4
[26] = test system: Schistosoma japonicum; assay: Antischistosomal activity against Syrian golden hamster adult Schistosoma japonicum infection model assessed as reduction of total worm burden at 200 mg/kg, po; type: functional; set-up: scale not given: the % may be the effect or the level left
Procedure, shortened: (§5)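 Hamsters received 100 S. japonicum (Anhui strain) cercariae through shaved abdominal skin. At 35 days postinfection, they were given a single 200 mg/kg oral dose in Tween 80/ethanol suspension, with untreated controls. Animals were killed by bleeding, and worms were recovered by perfusion of hepatic and portomesenteric veins. Worms were sexed and counted, and reductions were computed against controls (Kruskal-Wallis).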

[27] = test system: Schistosoma japonicum; assay: Antischistosomal activity against Syrian golden hamster adult Schistosoma japonicum infection model assessed as reduction of female worm burden at 200 mg/kg, po; type: functional; set-up: scale not given: the % may be the effect or the level left; procedure, shortened: as §5
[28] = test system: Schistosoma japonicum; assay: Antischistosomal activity against New Zealand rabbit adult Schistosoma japonicum infection model assessed as reduction of total worm burden at 15 mg/kg, po; type: functional; set-up: scale not given: the % may be the effect or the level left
Procedure, shortened: (§6)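 Rabbits were infected percutaneously with 200 S. japonicum (Anhui strain) cercariae via shaved abdominal skin. A single 15 mg/kg oral dose in Tween 80/ethanol suspension was given 35 days postinfection, with untreated controls. After sacrifice by blood letting, worms were perfused from hepatic and portomesenteric veins, sexed and counted. Cures and burden reductions were determined versus controls (Kruskal-Wallis).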

[29] = test system: Schistosoma japonicum; assay: Antischistosomal activity against New Zealand rabbit adult Schistosoma japonicum infection model assessed as reduction of female worm burden at 15 mg/kg, po; type: functional; set-up: scale not given: the % may be the effect or the level left; procedure, shortened: as §6
[30] = test system: Schistosoma mansoni; assay: Antischistosomal activity against NMRI mouse adult Schistosoma mansoni infection model assessed as number of cured mouse at 400 mg/kg, po after 28 days; type: functional, organism-based; set-up: dose 400 mg/kg; procedure, shortened: as §3
[31] = test system: Schistosoma mansoni; assay: Antischistosomal activity against NMRI mouse juvenile Schistosoma mansoni infection model assessed as number of cured mouse at 200 mg/kg, po after 28 days; type: functional, organism-based; set-up: dose 200 mg/kg; procedure, shortened: as §2
[32] = test system: Schistosoma mansoni; assay: Antischistosomal activity against Syrian golden hamster juvenile Schistosoma mansoni infection model assessed as number of cured mouse at 50 mg/kg, po after 28 days; type: functional, organism-based; set-up: dose 50 mg/kg; procedure, shortened: as §4
[33] = test system: Schistosoma mansoni; assay: Antischistosomal activity against Syrian golden hamster juvenile Schistosoma mansoni infection model assessed as number of cured mouse at 100 mg/kg, po after 28 days; type: functional, organism-based; set-up: dose 100 mg/kg; procedure, shortened: as §4
[34] = test system: Schistosoma mansoni; assay: Antischistosomal activity against Syrian golden hamster juvenile Schistosoma mansoni infection model assessed as number of cured mouse at 200 mg/kg, po after 28 days; type: functional, organism-based; set-up: dose 200 mg/kg; procedure, shortened: as §4
[35] = test system: Schistosoma mansoni; assay: Antischistosomal activity against Syrian golden hamster adult Schistosoma mansoni infection model assessed as number of cured mouse at 50 mg/kg, po after 28 days; type: functional, organism-based; set-up: dose 50 mg/kg; procedure, shortened: as §4
[36] = test system: Schistosoma mansoni; assay: Antischistosomal activity against Syrian golden hamster adult Schistosoma mansoni infection model assessed as number of cured mouse at 100 mg/kg, po after 28 days; type: functional, organism-based; set-up: dose 100 mg/kg; procedure, shortened: as §4
[37] = test system: Schistosoma mansoni; assay: Antischistosomal activity against Syrian golden hamster adult Schistosoma mansoni infection model assessed as number of cured mouse at 200 mg/kg, po after 28 days; type: functional, organism-based; set-up: dose 200 mg/kg; procedure, shortened: as §4
[38] = test system: Schistosoma japonicum; assay: Antischistosomal activity against New Zealand rabbit adult Schistosoma japonicum infection model assessed as number of […] mg/kg, po; type: functional, organism-based; set-up: dose 15 mg/kg; procedure, shortened: as §6
[39] = test system: Mus musculus; assay: Toxicity in NMRI mouse with adult Schistosoma mansoni infection at 400 mg/kg, po after 48 to 96 hrs; type: organism-based; set-up: dose 400 mg/kg, route oral; conditions: in vivo
Procedure, shortened: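 Mice carrying a 49-day S. mansoni (Liberian strain) infection were given a single oral 400 mg/kg dose as a suspension in 7% Tween 80/3% ethanol. Deaths occurring 48–96 h after treatment were recorded.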

Structure (SMILES): O=C(O)C[C@H]1CC[C@]2(CC1)OO[C@]1(O2)C2CC3CC(C2)CC1C3
- Activity [1]: inactive
- Activity [2]: inactive
- Activity [3]: inactive
- Activity [4]: inactive
- Activity [5]: inactive
- Activity [6]: inactive
- Activity [7]: inactive
- Activity [8]: inactive
- Activity [9]: inactive
- Activity [10]: 82%
- Activity [11]: 87.3%
- Activity [12]: 0%
- Activity [13]: 0%
- Activity [14]: 73.4%
- Activity [15]: 67%
- Activity [16]: 83%
- Activity [17]: 78.3%
- Activity [18]: 80.2%
- Activity [19]: 75.1%
- Activity [20]: 46.1%
- Activity [21]: 38.9%
- Activity [22]: 69.2%
- Activity [23]: 79.6%
- Activity [24]: 85%
- Activity [25]: 93.2%
- Activity [26]: 94.2%
- Activity [27]: 100%
- Activity [28]: 40.7%
- Activity [29]: 42.3%
- Activity [30]: inactive
- Activity [31]: inactive
- Activity [32]: inactive
- Activity [33]: inactive
- Activity [34]: inactive
- Activity [35]: inactive
- Activity [36]: inactive
- Activity [37]: inactive
- Activity [38]: inactive

Structure (SMILES): NC[C@H]1CC[C@]2(CC1)OOC1(O2)C2CC3CC(C2)CC1C3 (stereo partly drawn)
- Activity [1]: inactive
- Activity [3]: Active
- Activity [6]: inactive
- Activity [9]: Active
- Activity [10]: 85%
- Activity [11]: 83.7%
- Activity [12]: 16.6%
- Activity [13]: 25%
- Activity [39]: Toxic
- Activity [31]: inactive
